Screens as filed in PubChem BioAssay.
Hits are enriched below; roughly 3.5% of the tested compounds scored in any of these assays.
MrgX1 antagonist: human MrgX1 receptor antagonism, primary screen; B-score at 10 µM; AID 588676; MRGX1-HEK293 calcium flux, Fluo-4, BAM8-22 antagonism; active compounds read low; Q96LB2; 1.3% of 310,000 active;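 active = calcium-response B-score plate-corrected more than 3 library SD below zero, starting fluorescence within 5 deviations, no agonist response on first addition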;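 note: peak minus trough fluorescence over baseline after final BAM8-22 challenge near maximal dose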
Target sequence (Q96LB2 whole entry, looked up): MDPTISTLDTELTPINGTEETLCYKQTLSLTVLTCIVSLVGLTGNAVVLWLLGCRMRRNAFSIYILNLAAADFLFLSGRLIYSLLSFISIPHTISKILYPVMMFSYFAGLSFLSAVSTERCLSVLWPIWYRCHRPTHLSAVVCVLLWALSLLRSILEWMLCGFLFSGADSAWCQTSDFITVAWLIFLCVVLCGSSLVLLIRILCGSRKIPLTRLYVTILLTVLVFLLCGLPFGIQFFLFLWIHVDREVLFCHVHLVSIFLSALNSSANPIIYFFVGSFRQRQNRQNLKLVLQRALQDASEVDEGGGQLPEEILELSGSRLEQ
RGS4 block: human RGS4 inhibition | P49798 | HEK293 M3R/RGS4 inducible, Fluo-4 calcium flux; active compounds read high; triggered by carbachol at its EC20 | B-score at 10 µM | 0.45% of 310,000 active | AID 463165;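 active = B-score, a plate-corrected calcium signal, over three deviations above library mean, with baseline fluorescence within five deviations of library mean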;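 note: RGS4 expression induced by doxycycline in cells with stable M3 receptor; B-score is computed from the integrated fluorescence ratio over baseline after carbachol; higher B-score means a larger calcium signal and so more RGS4 inhibition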
Target sequence (P49798 whole entry, looked up): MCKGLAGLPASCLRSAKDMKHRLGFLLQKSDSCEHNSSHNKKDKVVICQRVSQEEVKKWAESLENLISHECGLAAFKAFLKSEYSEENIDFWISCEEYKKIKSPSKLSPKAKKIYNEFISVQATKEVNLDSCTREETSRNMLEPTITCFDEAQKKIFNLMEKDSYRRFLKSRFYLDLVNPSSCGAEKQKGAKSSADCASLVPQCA
MrgX1 ag: human MrgX1 receptor agonism, primary screen | Q96LB2 | MrgX1-HEK293 cells, Fluo-4 calcium fluorescence, agonist mode; active compounds read high | AID 588627 | 0.44% of 310,000 active | B-score at 10 µM;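 active = calcium response B-score plate-corrected fluorescence ratio at least 3 library SD, with starting fluorescence B-score inside 5 SD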
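Material: MrgX1-expressing HEK293 cells / Dosing: compound as first of three additions / Incubation: overnight seeding, then 1 h dark dye loading / Signal: Fluo-4 NW calcium fluorescence / Evaluation: B-scored fluorescence response ratio / Benchmarks: positive and negative control wells on each plate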
MrgX1 allo act: allosterically activates human MrgX1 receptor signaling; Q96LB2; MrgX1-HEK293, Fluo-4 calcium flux, FDSS; active compounds read high; B-score at 10 µM; 0.63% of 310,000 active;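 active = plate-corrected calcium response at least 3 library SD above typical, normal starting fluorescence, not activating the receptor alone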;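 note: compound read alongside a low EC10 to EC30 dose of BAM8-22 agonist; peak minus trough fluorescence over baseline measured at the second addition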
RGS4 pot: potentiators or activators of RGS4; HEK293 M3R/inducible RGS4, carbachol calcium flux Fluo4; active compounds read low; B-score at 10 µM; 0.92% of 310,000 active; AID 463111;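 active = B-score of the integrated calcium signal more than 4 SD below the library mean, with starting fluorescence not abnormally high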;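 note: negative B-score means reduced calcium response which marks RGS4 activation or potentiation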
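Test system: HEK293 cells with stable M3R and inducible RGS4; also added: carbachol at ECmax as muscarinic agonist stimulus; schedule: dye loading 30 min 37 °C, buffer rest 30 min RT; technique: kinetic calcium fluorescence imaging with Fluo4-AM dye, 2 µM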
RGS4 activ val: confirmation of RGS4 activators | shares compounds with RGS4 pot | HEK293 M3R/RGS4 inducible, carbachol calcium flux Fluo4 | inhibition, % at 10 µM | 89% of 1,100 active | AID 602282;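 active = inhibition above 3 SD of the buffer control wells, cut at about 41% in these data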;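 note: signal is the integrated peak-minus-minimum Fluo4 fluorescence over baseline ratio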
RGS4 act ctr: RGS4 activator counter-screen hit in non-induced cells | shares compounds with RGS4 pot | 82% of 1,100 active | AID 602283 | inhibition, % at 10 µM | HEK293 M3R non-induced RGS4, Fluo4 calcium flux; after carbachol challenge at its EC90;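 active = inhibition exceeding 3 SD of buffer-only control wells, cut at about 26% in these data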;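 note: percent drop in integrated peak-minus-baseline over baseline Fluo4 ratio after carbachol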
A number is an active result; 0 = inactive; - = no result shown.

SMILES	MrgX1 antagonist	RGS4 block	MrgX1 ag	MrgX1 allo act	RGS4 pot	others
O=C1NC(=O)C(=Cc2ccc(N3CCOCC3)o2)C(=O)N1	0	0	0	0	-7.64
CSc1ncc(/C=C2/C(=O)NC(=O)N(c3ccc(C)cc3)C2=O)cn1	0	0	0	0	0
CCCCC/C(=N\O)c1c[nH]c2ccccc12	-6.61	0	0	0	0
Brc1ccc2c(c1)C(OC1CN3CCC1CC3)c1ccccc1CS2 (stereo not given)	0	0	0	0	-14.2	RGS4 activ val=94.5;RGS4 act ctr=90.3
CN(CC(=O)Nc1ccccc1-c1ccccc1)C1CCCCC1	0	0	0	0	-9.56	RGS4 activ val=91.5;RGS4 act ctr=55.3
C[n+]1c(-c2ccccc2)cc(-c2ccc(O)cc2)cc1-c1ccccc1	0	0	0	0	0
CCOC(=O)c1cccc(-[n+]2c(-c3ccccc3)cc(-c3ccccc3)cc2-c2ccccc2)c1	-6.79	0	0	0	-7.72
C=C(COC(C)=O)CC1CC(O)[C@]2(C)OC3CC4OC5C[C@]6(C)O[C@]7(C)CCC8OC9C[C@]%10(C)OC%11C(C)=CC(=O)OC%11CC%10OC9C[C@@H](C)C8OC7CC6O[C@]5(C)C/C=C\C4OC3CC2O1 (stereo not given in full)	-	18.4	-	-	0
N#CC(C#N)=Cc1ccc(N2CCOCC2)cc1	0	0	0	0	0
COc1ccc(C(=O)C2CCCN(C3CSCCSC3)C2)cc1OC (stereo not given)	0	0	0	0	-7.48
O=c1c2ccccc2nc(-c2cccs2)n1-c1ccccc1	0	0	0	0	0
O=C(NC1CCCCC1)N1C[C@H]2C[C@@H](C1)c1cccc(=O)n1C2	0	0	0	0	0
Cc1ccc(C(C)C)c(OCC#CCN2CCCC2)c1	0	0	0	0	-9.1	RGS4 activ val=91.0;RGS4 act ctr=40.8
O=c1[nH]c(=O)n(-c2ccccc2F)c(O)c1/C=C1\C=Nc2ccccc21	0	11.1	47.3	0	0
CN(C)c1ccc(/C=C2/C(=N\O)C3CCN2CC3)cc1	0	0	0	0	0
CN1C(=O)C(=Cc2ccc(N3CCCCCC3)o2)C(=O)N(C)C1=S	0	-	28.6	0	-
NC(N)=N/N=C/c1cn(-c2ccccc2)nc1-c1cccs1	0	0	44	0	0
Nc1ccc(CCN2CCN(c3cccc(C(F)(F)F)c3)CC2)cc1	0	0	0	0	0
Fc1c(F)c(F)c(N2CCNCC2)c(F)c1F	0	0	0	0	0
Oc1cc(Cl)ccc1Oc1ccc(Cl)cc1Cl	0	0	0	0	-7.06
COC(=O)C1=C(c2cccc(OC)c2OC)C[C@@H]2CC[C@H]1N2C(=O)N1CCCCC1	0	0	0	0	0
Cc1ccc(N=Cc2c(O)n(C)c(=O)n(C)c2=O)cc1	0	0	0	0	0
Cn1cccc1/C=C1/C(=O)NC(=O)N(Cc2ccccc2)C1=O	0	0	0	0	0
FC(F)(F)c1ccc2c(c1)N(CCCN1CCN(CCCl)CC1)c1ccccc1S2	0	0	0	0	-8.9
C[C@@]12N[C@@H](Cc3ccccc31)c1ccccc12	0	0	0	0	0
SMILES	MrgX1 antagonist	RGS4 block	MrgX1 ag	MrgX1 allo act	RGS4 pot	others
Cc1c(C=O)c2ccccc2n1Cc1ccc([N+](=O)[O-])cc1	-5.27	0	0	0	0
COC(=O)C1=Nc2ccccc2/C1=C\c1c(O)n(-c2cc(OC)ccc2OC)c(=O)[nH]c1=O	0	0	0	0	0
COc1ccc(C(=O)C2CCCN(Cc3cnc(C)s3)C2)cc1OC (stereo not given)	0	0	0	0	0
CN(C)c1ccc(-[n+]2c(-c3ccccc3)cc(-c3ccccc3)cc2-c2ccccc2)cc1	-	0	-	-	-9.02
c1ccc(-c2cc(-c3ccccc3)[n+](-c3ccccc3)c(-c3ccccc3)c2)cc1	0	0	0	15.2	-7.75
CCOC(=O)c1c(C)n(Cc2ccccc2)c2ccc(OCC(O)CNC(C)(C)C)cc12 (stereo not given)	-4.74	0	0	0	0
CN=C1CN(O)C(c2ccccc2)=c2cc(Cl)ccc2=N1	0	0	0	9.6	0
CN(C(=O)c1ccc(Cl)nc1)C1(c2ccccc2Cl)CCCCC1=O (stereo not given)	0	0	0	0	0
CCOC(=O)C1(CCc2ccccc2)CCN(C2CCSCC2)CC1	0	0	0	0	0
O=C(c1cccs1)C1CN2CCC1CC2 (stereo not given)	0	0	0	0	-9.31	RGS4 activ val=60.0;RGS4 act ctr=0
CCn1ccnc1CN1CCCC(C(=O)c2ccc(SC)cc2)C1 (stereo not given)	0	0	0	0	-10.3	RGS4 activ val=91.5;RGS4 act ctr=89.8
CCN(CC)c1ccc(/C=C2\C(=O)NC(=S)N(c3ccc(OC)cc3OC)C2=O)o1	0	0	0	0	-7.24
C[N+](C)(C)CC(=O)O	0	-	0	0	-
CC(=NCc1ccc2c(c1)OCO2)c1c(O)n(Cc2ccccc2)c(=O)[nH]c1=O	0	0	0	0	0
N/C(=N\N=C\c1ccc(O)cc1O)N[N+](=O)[O-]	0	0	0	0	0
Clc1cnc(Oc2ccc(Oc3ncc(Cl)cc3Cl)cc2)c(Cl)c1	0	0	0	13	0
Cc1c(Br)c(=O)oc2cc(OCC(=O)N3C[C@H]4C[C@@H](C3)c3cccc(=O)n3C4)ccc12	0	0	0	0	-7.54
Nc1ccc2ccc3cccc[n+]3c2c1	0	0	0	0	-7.59
CCCC[N+]12CCC(CC1)C(=C(c1ccccc1)c1ccccc1)C2	0	0	0	0	-8.59
CCOP(=O)(C#Cc1ccccc1)C(O)c1ccc(Br)cc1 (stereo not given)	0	0	0	16.8	0
CCCOc1ccc(C(=O)NC(=S)N2C[C@H]3C[C@H](C2)c2cccc(=O)n2C3)cc1	0	0	0	0	0
O=C(O)[C@H]1C[C@@H]1[C@H](NP(=O)(c1ccccc1)c1ccccc1)c1ccccc1	0	0	0	0	0
CCC(CO)(C(=O)OC1C[N+]2(C)CCC1CC2)c1ccccc1 (stereo not given)	0	0	0	0	-8.9
